Here are results for 8 molecules from publication PMC5902032 (European journal of medicinal chemistry, 2018).

As usually defined, the pIC50 is the IC50 on a negative log10 scale, so that one unit is a factor of ten.

Data set [1] has as its system P. falciparum D10 (CQ-S) strain. The experiment in a line: Antiplasmodial activity against D10 strain. The settings on record: read-out: D10 IC50. In kind it is cell-based, Plasmodium falciparum.
The subject of data set [2] is P. falciparum strain NF54 asexual blood stage parasites. The experiment in a line: NF54 asexual blood stage Sybrgreen DNA replication assay. In kind it is cell-based, Plasmodium falciparum. The settings on record: read-out: NF54 IC50, CQ-S strain, 72 h. In short, it runs like this: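 Asexual NF54 parasites were seeded at 0.83% parasitaemia and 1.5% haematocrit in RPMI1640 with 10% human serum. Serial dilutions were made from DMSO stocks in medium (final DMSO 0.1%). Plates were incubated 72 h at 37 °C under 3% O2 and 4% CO2. Growth was read as SYBR Green fluorescence.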

The target in data set [3] is P. falciparum NF54-HGL gametocytes. The data set is described as follows: NF54-HGL gametocyte luciferase assay. The format is cell-based, Plasmodium falciparum. To be noted: read-out: GCT: NF54-HGL IC50. In short, it runs like this:
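Gametocytes came from a flask inoculated with 1% asexual parasites at 5% haematocrit in RPMI1640 with 10% human serum. Asexual stages were cleared with 50 mM NAG on days 4–9. Mostly stage IV cells were Percoll-purified on day 11 and plated at 5000 per well (final DMSO 0.1%). After 72 h at 37 °C, 3% O2, 4% CO2, viability was read as ONE-Glo luminescence.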

The target of data set [4] is P. falciparum 3D7elo1-pfs16-CBG99 late-stage gametocytes. The experiment in a line: Gametocytocidal luciferase-based assay, 3D7elo1-pfs16-CBG99. The format is cell-based, Plasmodium falciparum. The settings on record: read-out: GCT: 3D7elo1-pfs16-CBG99 IC50, 72 h.
The test system of data set [5] is P. falciparum W2 (CQ-R) strain. The data set is described as follows: Antiplasmodial activity against W2 strain. The format is cell-based, Plasmodium falciparum. To be noted: read-out: W2 IC50.
Data set [6] relates to Langendorff-isolated rat hearts. The data set is described as follows: Cardiac mechanical function and ECG in Langendorff-isolated rat hearts. The settings on record: for Effect on left ventricular pressure (LVP): concentration-effect relationship; for Effect on coronary perfusion pressure (CPP): data not shown. In short, it runs like this:
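Rats heparinised (5000 U/kg) with xylazine (4 mg/kg), decapitated. Hearts perfused retrogradely via aorta at 10 mL/min with Krebs-Henseleit (95% O2-5% CO2, pH 7.4, 37 °C), equilibrated ≥20 min before drug. LVP by intraventricular latex balloon (end-diastolic 10 mmHg), systolic minus diastolic. CPP by inflow-line transducer. Surface ECG at 1 kHz: RR, HR, PQ, QRS, QT, Bazett-corrected QTc.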

A further data set concerns the target T1, PfPMT (Plasmodium falciparum, UniProt Q8IDQ9).
T1 sequence (Q8IDQ9 1-266): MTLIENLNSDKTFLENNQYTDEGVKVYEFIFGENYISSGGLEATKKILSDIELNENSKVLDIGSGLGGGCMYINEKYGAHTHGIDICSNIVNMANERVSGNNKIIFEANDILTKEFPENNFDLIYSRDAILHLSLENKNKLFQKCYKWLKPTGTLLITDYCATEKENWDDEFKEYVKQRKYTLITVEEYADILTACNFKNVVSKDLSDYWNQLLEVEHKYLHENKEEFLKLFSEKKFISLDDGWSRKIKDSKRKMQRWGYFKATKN
The experiment in a line: PfPMT radiochemical methyltransferase assay. The format is biochemical. To be noted: 100 μM. In short, it runs like this: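 Recombinant PfPMT was expressed in and purified from E. coli. Activity was measured radiochemically with 2 µg enzyme in 0.1 M Hepes-KOH pH 8.0, 2 mM Na2EDTA, 10% glycerol and 5% DMSO. The reaction contained 30 µM SAM (including 100 nCi [methyl-14C]SAM) and 55 µM phosphoethanolamine. Inhibitors were screened at 100 µM; values are mean ± SD, n = 3.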

Data set [7] relates to male and female NF54 gametes. To be noted: cited from earlier work.
For data set [8], the system named is late stages Plasmodium gametocytes. The settings on record: read-out: in vitro IC50 against late stages Plasmodium gametocytes; different published assays; cited from earlier work.
Data set [9] has as its system P. falciparum asexual and sexual stages. The settings on record: read-out: IC50 against P. falciparum asexual and sexual stages; cited from earlier work.
Another data set relates to P. berghei liver stages. The experiment in a line: P. berghei liver-stage analysis in mouse primary hepatocytes. In kind it is cell-based, Plasmodium berghei. Summed up:
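Mouse primary hepatocytes were infected with 20'000 mCherry-expressing P. berghei ANKA sporozoites. From 2 h post-infection, cells received a range of test compound concentrations or a matching DMSO control, with medium and drug renewed at 24 h. At 48 h, parasite number and size in unfixed cells were measured by automated microscopy (n = 4, SD). Groups were compared by one-way ANOVA with Dunnett's test.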

Another data set has as its target Cav1.2 channels (Rattus norvegicus, UniProt P22002). The data set is described as follows: Whole-cell patch-clamp of IBa1.2 in single rat tail artery myocytes. In kind it is cell-based. The settings on record: 30 μM. In short, it runs like this: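 Rat tail artery myocytes were isolated enzymatically (collagenase, 37 °C, 40–45 min), kept at 4 °C and used within two days. Whole-cell patch-clamp was run at 20–22 °C. The external solution held 5 mM Ba2+ and 30 mM TEA; the pipette solution was Cs+-based (pCa 8.4, pH 7.4). IBa was evoked by 250-ms pulses to 0 mV from −50 mV at 0.067 Hz, with recording once current had stabilised.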
(In patch-clamp work, channel activity is measured electrically.)

pIC50: −log10 of the molar value. Read-outs that look alike come from different tables or passages of the source.

Cav1.2 channels, sequence (P22002 whole entry): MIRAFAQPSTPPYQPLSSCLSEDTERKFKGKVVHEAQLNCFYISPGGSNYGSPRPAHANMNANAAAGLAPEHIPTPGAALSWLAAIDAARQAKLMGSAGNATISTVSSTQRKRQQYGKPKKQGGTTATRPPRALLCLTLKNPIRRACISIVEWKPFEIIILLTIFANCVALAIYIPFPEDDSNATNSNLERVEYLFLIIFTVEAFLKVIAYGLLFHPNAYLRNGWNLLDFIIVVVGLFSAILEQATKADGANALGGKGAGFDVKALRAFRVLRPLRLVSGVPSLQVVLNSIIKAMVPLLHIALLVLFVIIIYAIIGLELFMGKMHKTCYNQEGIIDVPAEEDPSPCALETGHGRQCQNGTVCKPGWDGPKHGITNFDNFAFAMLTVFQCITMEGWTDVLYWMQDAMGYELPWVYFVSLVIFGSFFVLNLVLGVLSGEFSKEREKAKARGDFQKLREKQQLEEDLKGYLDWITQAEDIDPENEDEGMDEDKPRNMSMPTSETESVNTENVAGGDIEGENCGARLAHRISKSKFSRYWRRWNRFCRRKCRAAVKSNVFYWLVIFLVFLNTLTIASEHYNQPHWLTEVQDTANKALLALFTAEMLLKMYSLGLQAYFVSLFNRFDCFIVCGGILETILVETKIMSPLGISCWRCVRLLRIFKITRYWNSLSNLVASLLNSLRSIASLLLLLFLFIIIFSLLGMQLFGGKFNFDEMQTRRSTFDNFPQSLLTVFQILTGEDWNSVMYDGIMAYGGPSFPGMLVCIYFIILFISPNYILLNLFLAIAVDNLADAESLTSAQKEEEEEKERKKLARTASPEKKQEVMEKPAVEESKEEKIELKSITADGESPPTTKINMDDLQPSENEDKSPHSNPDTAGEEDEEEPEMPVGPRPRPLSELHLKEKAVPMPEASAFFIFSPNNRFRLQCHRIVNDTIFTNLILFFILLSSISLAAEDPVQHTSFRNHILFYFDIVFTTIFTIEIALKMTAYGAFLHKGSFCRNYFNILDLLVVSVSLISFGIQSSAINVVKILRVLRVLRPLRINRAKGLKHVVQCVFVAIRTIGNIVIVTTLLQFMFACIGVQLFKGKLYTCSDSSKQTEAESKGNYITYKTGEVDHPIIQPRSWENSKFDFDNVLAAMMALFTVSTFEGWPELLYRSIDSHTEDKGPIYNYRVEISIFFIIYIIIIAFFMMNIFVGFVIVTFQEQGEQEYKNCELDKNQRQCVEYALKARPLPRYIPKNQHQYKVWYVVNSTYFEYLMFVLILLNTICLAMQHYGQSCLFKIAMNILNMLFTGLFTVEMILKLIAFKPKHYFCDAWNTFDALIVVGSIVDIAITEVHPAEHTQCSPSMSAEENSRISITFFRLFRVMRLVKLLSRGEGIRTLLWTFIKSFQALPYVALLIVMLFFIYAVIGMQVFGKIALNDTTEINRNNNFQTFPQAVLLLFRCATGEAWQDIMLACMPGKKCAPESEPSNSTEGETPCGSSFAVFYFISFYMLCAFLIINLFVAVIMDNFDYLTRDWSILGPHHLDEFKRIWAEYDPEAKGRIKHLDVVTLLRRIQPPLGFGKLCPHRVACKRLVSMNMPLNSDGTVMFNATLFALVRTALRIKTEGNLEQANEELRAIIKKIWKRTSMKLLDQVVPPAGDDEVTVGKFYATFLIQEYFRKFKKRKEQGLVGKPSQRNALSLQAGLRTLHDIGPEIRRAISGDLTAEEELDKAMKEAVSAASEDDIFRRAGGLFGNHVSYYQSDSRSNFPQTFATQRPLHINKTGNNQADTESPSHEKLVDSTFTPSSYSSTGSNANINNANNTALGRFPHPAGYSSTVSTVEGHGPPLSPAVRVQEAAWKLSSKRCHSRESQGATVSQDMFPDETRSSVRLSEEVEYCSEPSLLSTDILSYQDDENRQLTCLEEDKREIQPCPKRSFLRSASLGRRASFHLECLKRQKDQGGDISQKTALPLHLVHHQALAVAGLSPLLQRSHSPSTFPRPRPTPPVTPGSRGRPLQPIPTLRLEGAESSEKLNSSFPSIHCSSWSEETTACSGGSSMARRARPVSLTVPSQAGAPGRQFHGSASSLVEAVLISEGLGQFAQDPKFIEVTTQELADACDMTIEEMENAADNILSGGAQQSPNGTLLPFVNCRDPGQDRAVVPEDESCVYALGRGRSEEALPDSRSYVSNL
Cav1.2 channels, sequence (P54290 25-944 partner limits assumed): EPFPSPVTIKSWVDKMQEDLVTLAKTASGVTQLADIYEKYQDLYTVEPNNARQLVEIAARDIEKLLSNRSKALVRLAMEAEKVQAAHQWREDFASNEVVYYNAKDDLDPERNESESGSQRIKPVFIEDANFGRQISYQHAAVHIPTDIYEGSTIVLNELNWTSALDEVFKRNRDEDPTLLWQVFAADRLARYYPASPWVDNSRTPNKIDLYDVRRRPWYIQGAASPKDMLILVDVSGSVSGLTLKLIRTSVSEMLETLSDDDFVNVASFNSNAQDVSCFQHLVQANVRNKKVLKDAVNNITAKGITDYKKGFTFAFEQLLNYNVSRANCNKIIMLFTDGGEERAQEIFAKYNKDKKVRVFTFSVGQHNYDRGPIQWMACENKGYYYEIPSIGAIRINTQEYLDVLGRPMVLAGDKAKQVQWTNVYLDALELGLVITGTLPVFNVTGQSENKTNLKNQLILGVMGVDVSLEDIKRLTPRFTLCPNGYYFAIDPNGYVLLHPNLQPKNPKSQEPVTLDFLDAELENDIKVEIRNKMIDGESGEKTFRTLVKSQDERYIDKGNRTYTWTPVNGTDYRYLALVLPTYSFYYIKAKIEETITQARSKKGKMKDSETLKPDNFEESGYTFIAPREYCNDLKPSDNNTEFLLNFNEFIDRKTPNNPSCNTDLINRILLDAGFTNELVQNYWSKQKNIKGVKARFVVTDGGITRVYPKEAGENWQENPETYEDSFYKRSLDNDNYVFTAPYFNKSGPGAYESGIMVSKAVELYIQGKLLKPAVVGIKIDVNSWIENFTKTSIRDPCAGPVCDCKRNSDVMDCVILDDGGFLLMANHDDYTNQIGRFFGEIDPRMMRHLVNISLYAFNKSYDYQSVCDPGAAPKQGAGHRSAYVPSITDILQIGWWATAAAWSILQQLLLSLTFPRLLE
Cav1.2 channels, sequence (P54290 945-1091 partner limits assumed): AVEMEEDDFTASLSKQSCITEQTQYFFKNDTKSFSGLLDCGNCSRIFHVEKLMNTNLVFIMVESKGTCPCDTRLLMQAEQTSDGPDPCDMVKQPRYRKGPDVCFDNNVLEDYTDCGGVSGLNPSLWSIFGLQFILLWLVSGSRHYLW
Cav1.2 channels, sequence (P54287 whole entry partner): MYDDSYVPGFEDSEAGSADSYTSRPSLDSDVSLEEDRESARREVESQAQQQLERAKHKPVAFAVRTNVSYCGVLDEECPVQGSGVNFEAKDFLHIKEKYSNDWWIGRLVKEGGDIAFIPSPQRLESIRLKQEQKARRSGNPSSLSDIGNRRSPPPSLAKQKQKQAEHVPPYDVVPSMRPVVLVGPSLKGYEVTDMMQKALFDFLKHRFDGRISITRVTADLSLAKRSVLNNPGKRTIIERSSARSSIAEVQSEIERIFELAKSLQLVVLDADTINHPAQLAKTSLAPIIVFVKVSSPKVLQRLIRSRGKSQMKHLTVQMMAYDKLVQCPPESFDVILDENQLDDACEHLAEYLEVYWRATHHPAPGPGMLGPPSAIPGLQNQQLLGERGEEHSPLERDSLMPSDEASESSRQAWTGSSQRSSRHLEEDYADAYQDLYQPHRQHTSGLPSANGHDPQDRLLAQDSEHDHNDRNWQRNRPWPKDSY

Turning to “1-(5-Bromobenzothiophen-2-yl)-N-(piperidin-4-ylmethyl)methanamine [Compound 32]”, the pIC50 in data set [1] (CQ-S strain, 72 h, pLDH) is 6.00; in data set [2], 6.14; in data set [3] (gametocytes predominantly stage IV, 72 h, luminescence) it was 7.28; in [4] (late-stage gametocytes (stage IV–V), luciferase), 5.85; in [5] (CQ-R strain, 72 h, pLDH), 5.82.
Regarding `CCN(CC)CCCC(C)Nc1ccnc2cc(Cl)ccc12` (stereo not shown) [Chloroquine, reference compound], the pIC50 in [1] (Plasmodium falciparum, D10, 72 h) was 7.59; in data set [5] (Plasmodium falciparum, W2, 72 h), 6.51.
Turning to `Clc1cc(Br)ccc1-c1ccc(CNCC2CCNCC2)o1` [Compound 1, 1-(5-(4-Bromo-2-chlorophenyl)furan-2-yl)-N-(piperidin-4-ylmethyl)methanamine], in [6], the Sinus arrhythmia is recorded as 3 out of 4, the “Effect on left ventricular pressure (LVP)” value was “reduced left ventricular pressure (LVP) in a concentration-dependent manner” and the “Effect on coronary perfusion pressure (CPP)” value is listed as “leaving unaltered coronary perfusion pressure”. For the same molecule, the “Inhibitory activity against PfPMT” value on PfPMT was “weak activity”. In addition, the “Activity on male and female NF54 gametes” value in [7] was “activity on both male and female NF54 gametes”. Moreover, the pIC50 in data set [8] was more than 6.00. Further, the pIC50 in data set [9] was more than 6.00.
With `CN(C)CCCNCc1ccc(-c2ccc(F)c(Cl)c2)o1` [Compound 2, N-[(5-(3-chloro-4-fluorophenyl)furan-2-yl)methyl]-N′,N′-dimethylpropane-1,3-diamine, reference compound], the pIC50 in [8] is more than 6.00.
For `N#Cc1ccc(-c2ccc(CNCC3CCNCC3)o2)cc1` [Compound 24, 1-(5-(4-Cyanophenyl)furan-2-yl)-N-(piperidin-4-3ylmethyl)methanamine], at PfPMT, the “Inhibitory activity against PfPMT” value is recorded as “weak activity”.
As for `Clc1ccc(-c2ccc(CNCC3CCNCC3)o2)c(-c2ccccc2)c1` [Compound 25, 1-(5-(2-Phenyl-4-chlorophenyl)furan-2-yl)-N-(piperidin-4-ylmethyl)methanamine], in data set [6], the “Effect on left ventricular pressure (LVP)” value is recorded as “reduced left ventricular pressure (LVP) in a concentration-dependent manner” and the “Effect on coronary perfusion pressure (CPP)” value was “leaving unaltered coronary perfusion pressure”. For the same molecule, in the data set on P. berghei liver stages (48 hpi, mouse primary hepatocytes, different concentrations), the Parasite sizes entry was “Neither parasite numbers (Figure 2A) nor parasite sizes (Figure 2B) were significantly influenced”. For the same molecule, the “Parasite numbers per well” value with P. berghei liver stages (48 h, mouse primary hepatocytes, different concentrations) is reported as “no liver stage activity”. For the same molecule, in the data set on P. berghei liver stages (detached cells at 65 hpi vs 48 h number), the Detached cell formation entry is on record as “Neither concentration tested significantly inhibited detached cell formation”. Besides, the “Effect on IBa1.2 current” value on Cav1.2 channels was “blocked the current”.
For `C[N+](C)(CCCNCc1ccc(-c2ccc(Cl)cc2Br)o1)Cc1ccccc1.[Cl-]` [Compound 48, N-Benzyl-3-[(5-(4-chloro-2-bromophenyl)furan-2-yl-methyl)amino]-N,N-dimethylpropan-1-ammonium chloride], the “Inhibitory activity against PfPMT” value at PfPMT is “weak activity”.
Take `CC[C@H](C)[C@H](NC(=O)[C@H]([C@@H](C)CC)N(C)C(C)=O)C(=O)N[C@H](C(=O)N[C@@H](CC(C)C)C(=O)[C@@]1(C)CO1)[C@@H](C)O` [Epoxomycin, reference compound]: the pIC50 is 9.15 in data set [3] (Plasmodium falciparum, NF54, 72 h) and 8.15 in [4] (Plasmodium falciparum).
